This is a sample that favours compounds with a hit; in the whole collection about 1.9% have one here.
IMP-1 inhibitor – inhibitors of Pseudomonas aeruginosa IMP-1 metallo-beta-lactamase; purified IMP-1, nitrocefin hydrolysis, epi-absorbance fluorescence; inhibition, % at 5.6 µM; actives 0.45% (n = 290,000); AID 1556;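 active means inhibition above the mean plus 3 SD of all compounds in the same screening run, cut at about 4.5% in these data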;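 further: 0% = IMP-1 with DMSO and 100% = DMSO wells lacking enzyme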
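Material – recombinant IMP-1 enzyme, purified · Amount – IMP-1 0.2 nM before substrate addition · Medium – HEPES buffer pH 7.1 with ZnSO4 and Brij 35 · Timing – 25 °C, 15 min preincubation, 25 min reaction · Measured by – plate fluorescence quenching by hydrolysis product, ex 480/em 530 nm · Read-out – percent enzyme inhibition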
core dimer inh – blocks dimerization of HCV core protein. TR-FRET GST/Flag-core106 dimerization, 1536-well. inhibition, % at 5 µM. actives 0.33% (n = 300,000). AID 1899;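 active means inhibition above the mean of all tested compounds plus 3 SD, set per screening campaign, cut at about 45% in these data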
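Assay system – GST-tagged and Flag-tagged HCV core protein residues 1-106 · Quantity – core106 proteins, GST 13.5 nM and Flag 17 nM · Benchmarks – unlabelled core106 and no-GST-core106 wells · Read-out basis – percent inhibition of core106 dimerization signal · Detection – time-resolved FRET, ex 340 nm, em 617 and 671 nm · Schedule – 4 h at 22.5 °C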
VIM-2 inh – blocks Pseudomonas aeruginosa VIM-2 metallo-beta-lactamase; inhibition, % at 5.6 µM; purified VIM-2, nitrocefin hydrolysis, epi-absorbance fluorescence; actives 0.89% (n = 290,000);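 active means inhibition above the mean of all tested compounds plus 3 SD, cutoff set per screening run, cut at about 7.5% in these data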;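 further: red hydrolysis product quenches plate fluorescence so inhibitors raise well fluorescence; 0% = enzyme with DMSO and 100% = DMSO without enzyme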
NadD block – inhibitors of Staphylococcus aureus NadD | purified NadD enzyme, colorimetric absorbance read-out | inhibition, % at 20 µM | actives 0.78% (n = 360,000) | AID 602399; in the data active means inhibition above about 26%
Starred values were filed as active, the others as inactive; nt = not tested or not shown; ! = a repeat was not active.

SMILES	IMP-1 inhibitor	core dimer inh	VIM-2 inh	NadD block
Cc1ccccc1-n1nc2c(c1NC(=O)c1ccc(Br)o1)CSC2	-3.9	18.7	-2.3	49.6*
CCCNC(=O)c1ccc(-c2nn(C)c(=O)c3ccccc23)cc1	-2.2	-4.7	3.2	-6.5
O=C(NC1CCN(C(=O)Nc2ccc(F)cc2)CC1)c1ccccc1F	-1.1	-0.7	-1.6	-0.8
COc1cccc(NC(=O)CSC(N)=O)c1	-1.1	0.2	-3.9	-1.0
CCOc1cc(-c2cc(-c3ccc(C)o3)nc(N)c2C#N)ccc1O	-1.3	2.5	2.4	2.9
Cc1cccc(-n2ccc(=O)c(C(=O)Nc3ccc(S(=O)(=O)Nc4nccc(C)n4)cc3)n2)c1	-2.1	7.8	-2.7	-3.2
COc1cc(/C=C2\C(=N)N3N=C(N4CCOCC4)SC3=NC2=O)ccc1OC(=O)c1ccccc1	-1.8	21.1	-3.6	37.2*
COc1cccc(NC(=O)N2CCC(NC(=O)C3CCCCC3)CC2)c1	-4.7	0.3	-3.4	-3.8
O=Cc1ccc(N2Cc3ccccc3C2)cc1	0.0	38.7	0.0	4.2
Cc1oc2cc(Br)c(O)c(Br)c2c1-c1ccccc1	-2.8	4.9	-3.7	-11.3
CC(=O)NNC(=O)CN1C(=O)/C(=C/c2ccccc2)SC1=S	9.6*	-2.1	5.5	-3.0
COC(=O)C1=C(C)NC(=O)/C1=C\c1cc(C)n(-c2cc(C)cc(C)c2)c1C	-2.1	20.4	-1.1	31.7*
COc1ccc(-c2ccnc3ncnn23)cc1	-2.5	1.5	-2.3	-6.2
COc1cccc(/C=N/Nc2nc(Nc3ccc([N+](=O)[O-])cc3)nc(N3CCCC3)n2)c1O	-0.2	28.9	-4.7	34.7*
Cc1ccc(NS(=O)(=O)c2ccc(C(=O)N3CCN(S(=O)(=O)c4ccccc4)CC3)cc2)cc1	nt	8.1	nt	12.2
O=C(NCc1ccc2[nH]c3c(c2c1)CCCC3)c1ccc(S(=O)(=O)N2CCCC2)cc1	-0.5	36.6	11.9*	10.7
CCN1CCN(c2ccc(NC(=O)c3ccc4c(c3)OCO4)cc2)CC1	-4.7	0.2	9.3*	-0.3
CCCC(=O)Nc1ccccc1NC(C)=O	5.3*	-3.5	-0.6	0.2
CN(C)S(=O)(=O)c1cccc(-c2nn(-c3ccccc3)cc2/C=C2\SC(=S)NC2=O)c1	-0.2	52.5*	-2.7	27.0
N#Cc1c(N)sc(=S)c2c1CCN(Cc1ccccc1)C2	nt	56.7*	nt	nt
N=C(N)c1ccc(N=Nc2c(O)ccc3c2[nH]c2ccccc23)cc1	nt	nt	nt	42.1*
COc1ccc(CNC(=O)C2(CC3CC(c4ccccc4)=NO3)CCNCC2)cc1 (stereo not drawn)	nt	-12.3	nt	-2.9
CN(C)c1ccc(-c2ccc3c(=O)c4ccccc4n(C)c3c2)cn1	1.0	-81.6	12.1*	-5.4
CCN1CCc2c(sc(N)c2C#N)C1	-0.6	-4.6	-0.2	8.5
O=C(O)C(CCCCN1C(=O)c2ccccc2C1=O)N1C(=O)c2ccccc2C1=O (stereo not drawn)	18.0*	1.6	5.3	-0.6
SMILES	IMP-1 inhibitor	core dimer inh	VIM-2 inh	NadD block
CCCCCC(=O)N1C[C@H](n2cc(-c3ccc(F)cc3)nn2)[C@@H](O)C[C@@H]1c1ccc(OC)cc1	nt	nt	nt	-3.2
N/C(=N\c1nc2c(c(=O)[nH]1)CCCC2)Nc1ccccc1	-3.3	-0.2	-1.9	-2.2
O=C1/C(=C\c2ccco2)SC(=S)N1C1CCS(=O)(=O)C1 (stereo not drawn)	7.3*	1.7	2.2	-0.7
CCN1CCN(Cc2ccc(NC(=O)c3ccc(C)c(NC(=O)C4=NN(c5ccccc5)C(=O)C4)c3)cc2C(F)(F)F)CC1	nt	3.4	nt	40.2*!
Cc1cc(OC(=O)c2cccc(F)c2)c([N+](=O)[O-])c(=O)[nH]1	-1.8	-8.2	-1.7	6.8
C=CCn1c(SCC(=O)NC2CCCC2)nc2scc(-c3ccco3)c2c1=O	0.3	54.6*	-2.5	24.6
Cc1cc(N2CCN(C(=O)c3ccco3)CC2)c2ccccc2n1	-1.5	-3.5	-1.8	-5.0
COc1ccc(N2CCN(C(=O)CCCn3c(=O)c4cccn4c4cccnc43)CC2)cc1	-2.4	8.9	0.5	-2.1
O=C(CCCn1c(=O)c2cccn2c2cccnc21)N1CCN(c2ccccc2F)CC1	-1.2	-1.9	1.2	6.4
c1ccc2c(c1)ncn2-c1ccc(-c2ccnc(-c3ccncc3)n2)cc1	-2.2	-2.3	7.4	-1.9
Cc1ccc2nc(NC(=O)c3ccc(N4C(=O)CCC4=O)cc3)sc2c1	-2.7	47.9*	-3.6	-3.0
COc1ccc(CC(=O)NCc2ccccc2)cc1	-1.4	11.9	-1.8	-5.1
Cc1ccc(OCCC(=O)OCC(=O)Nc2ccc(F)cc2)cc1	nt	-1.0	nt	0.6
O=C1NC(=O)/C(=C\c2ccc(OCc3cccc([N+](=O)[O-])c3)cc2)N1	-2.4	8.3	-1.4	-8.2
N=c1c(C(=O)NCC2CCCO2)cc2c(=O)n3ccccc3nc2n1Cc1cccnc1 (stereo not drawn)	-1.2	8.1	8.0*	-2.9
CCOC(=O)c1cnc2c(C(F)(F)F)cccc2c1N1CCN(C)CC1	-2.5	-15.5	4.8	-5.3
COc1ccc(OC)c(/C=C2\N=C(c3ccccc3)OC2=O)c1	0.4	-0.7	10.2*	7.1

Screens: PubChem, several laboratories
